Reference: ChEMBL document CHEMBL1149565, “Identification of a novel series of benzimidazoles as potent and selective antagonists of the human melanocortin-4 receptor” (Bioorg Med Chem Lett, 2007)
Active and inactive are the calls of the source. The rule behind the calls is not given here.

Assays:
[1] = biological target: T1, Melanocortin receptor 4 (Homo sapiens, UniProt P32245); assay: Displacement of [125I]NDP-alphaMSH from human melanocortin 4 receptor expressed in CHOK1 cells; type: cell-based, CHO-K1
T1 sequence (P32245 whole entry): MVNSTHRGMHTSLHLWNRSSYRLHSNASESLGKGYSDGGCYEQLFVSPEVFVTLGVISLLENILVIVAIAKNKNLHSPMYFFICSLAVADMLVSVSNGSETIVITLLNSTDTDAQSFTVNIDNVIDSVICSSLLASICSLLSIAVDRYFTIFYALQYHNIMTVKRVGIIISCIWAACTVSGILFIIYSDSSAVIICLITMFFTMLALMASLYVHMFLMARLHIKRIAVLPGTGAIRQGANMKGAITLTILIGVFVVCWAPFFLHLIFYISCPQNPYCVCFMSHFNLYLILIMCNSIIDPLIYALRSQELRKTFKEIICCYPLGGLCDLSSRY
How it was run: (§1)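 Membranes from CHO-K1 cells stably expressing human MC1, MC3, MC4 or MC5 receptor, 1–10 µg protein/well, in 50 mM Tris-HCl pH 7.4 with 0.2% BSA, 5 mM MgCl2, 1 mM CaCl2, 0.1 mg/mL bacitracin. Incubated with increasing test compound and 0.1–0.3 nM [125I]NDP-α-MSH, 90–120 min at 37 °C depending on subtype. Filtration on PEI-presoaked GF/C filters, cold buffer washes, radioactivity counted; nonlinear regression; three independent measurements.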

[2] = biological target: Melanocortin receptor 3 (Homo sapiens, UniProt P41968); assay: Displacement of [125I]NDP-alphaMSH from human melanocortin 3 receptor expressed in CHOK1 cells; type: cell-based, CHO-K1; how it was run: as §1
Chain of Melanocortin receptor 3 (P41968 whole entry): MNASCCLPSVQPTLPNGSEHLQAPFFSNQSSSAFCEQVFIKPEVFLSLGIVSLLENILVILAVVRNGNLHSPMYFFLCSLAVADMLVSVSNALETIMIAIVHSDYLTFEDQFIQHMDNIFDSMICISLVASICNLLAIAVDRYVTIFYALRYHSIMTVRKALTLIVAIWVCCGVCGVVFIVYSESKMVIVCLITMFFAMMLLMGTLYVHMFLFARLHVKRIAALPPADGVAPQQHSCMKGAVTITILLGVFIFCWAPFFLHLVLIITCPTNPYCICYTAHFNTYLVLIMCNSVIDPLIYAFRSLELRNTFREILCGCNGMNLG

[3] = biological target: Melanocortin receptor (M3 and M4) (Homo sapiens) (UniProt P32245+P41968); assay: Selectivity for human MC4R over human MC3R; type: protein assay
[4] = biological target: T1, Melanocortin receptor 4; assay: Antagonist activity at human melanocortin 4 receptor expressed in CHOK1 cells assessed as inhibition of NDP-alpha-MSH-stimulated cAMP production; type: functional, cell-based; conditions: CHO-K1
How it was run: (§2)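 CHO-K1 cells stably expressing human MC4 receptor, suspended in RPMI 1640 with 0.5 mM IBMX and 0.2% protein cocktail, 7000 cells/well on anti-cAMP antibody-coated electrode plates. NDP-α-MSH concentration–response run with increasing test compound concentrations (agonist check at 10 µM alone), 40 min at 37 °C. Cells lysed, 2.5 nM ruthenium-labelled cAMP added, 90 min, then electrochemiluminescence read-out. Nonlinear regression; KB by Schild regression, logarithmic mean of three independent measurements.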

[5] = biological target: T1, Melanocortin receptor 4; assay: Agonist activity at human melanocortin 4 receptor expressed in CHOK1 cells assessed as stimulation of cAMP production at 10 uM; type: functional, cell-based; conditions: CHO-K1; how it was run: as §2
[6] = biological target: Melanocyte-stimulating hormone receptor (Homo sapiens, UniProt Q01726); assay: Displacement of [125I]NDP-alphaMSH from human melanocortin 1 receptor expressed in CHOK1 cells; type: cell-based, CHO-K1; how it was run: as §1
Chain of Melanocyte-stimulating hormone receptor (Q01726 whole entry): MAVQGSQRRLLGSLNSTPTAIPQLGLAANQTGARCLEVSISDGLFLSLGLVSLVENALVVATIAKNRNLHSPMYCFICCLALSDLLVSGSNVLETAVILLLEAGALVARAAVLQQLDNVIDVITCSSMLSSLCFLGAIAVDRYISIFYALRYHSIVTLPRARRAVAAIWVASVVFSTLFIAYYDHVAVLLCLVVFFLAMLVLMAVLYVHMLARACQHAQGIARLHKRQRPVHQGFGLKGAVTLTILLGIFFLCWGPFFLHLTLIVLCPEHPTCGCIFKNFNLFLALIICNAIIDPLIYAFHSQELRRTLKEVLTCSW

[7] = biological target: Melanocortin receptor 5 (Homo sapiens, UniProt P33032); assay: Displacement of [125I]NDP-alphaMSH from human melanocortin 5 receptor expressed in CHOK1 cells; type: cell-based, CHO-K1; how it was run: as §1
Chain of Melanocortin receptor 5 (P33032 whole entry): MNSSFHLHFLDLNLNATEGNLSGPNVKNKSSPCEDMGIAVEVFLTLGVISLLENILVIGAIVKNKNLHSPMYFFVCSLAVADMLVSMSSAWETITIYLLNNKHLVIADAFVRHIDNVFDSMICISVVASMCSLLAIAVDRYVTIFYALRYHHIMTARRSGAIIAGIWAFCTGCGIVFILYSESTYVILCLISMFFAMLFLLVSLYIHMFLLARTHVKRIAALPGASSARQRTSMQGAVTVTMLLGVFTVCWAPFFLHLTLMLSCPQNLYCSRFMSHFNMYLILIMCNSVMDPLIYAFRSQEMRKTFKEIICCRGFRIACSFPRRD

[8] = Half life in Sprague-Dawley rat at 4.5 umol/kg, iv; type: ADME, organism-based; conditions: in vivo
How it was run: (§3)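 Fed male Sprague–Dawley rats, three per time point, given 4.5 µmol/kg intravenously via penile vein in 1 ml/kg 10% DMA/90% propanediol. Under deep isoflurane anaesthesia, blood taken from vena cava at 1, 15, 30, 60, 90 and 120 min, centrifuged 2000g, 15 min, 4 °C. Plasma and brain levels measured; brain/blood ratio from AUC.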

[9] = Ratio of drug level in brain to blood in Sprague-Dawley rat at 4.5 umol/kg, iv; type: ADME, tissue-based; conditions: read-out: Ratio AUC; how it was run: as §3

COc1cc(Nc2nc3ccc(C(=O)N(CC(C)C)CC(C)C)cc3n2CCCN)cc(OC)c1OC
Ki ([1]; read-out: Ki): 11000 nM
Ki ([1]; read-out: Log Ki (converted)): 11700 nM

CC(=O)c1ccc(Nc2nc3ccc(C(=O)N(CCC(C)C)CCC(C)C)cc3n2CCCN(C)C)cc1
Ki ([1]; read-out: Ki): 12 nM

CC(C)CCN(CCC(C)C)C(=O)c1ccc2nc(Nc3ccsc3)n(CCCN3CCCCC3)c2c1
Ki ([1]; read-out: Ki): 33 nM

CNC(=O)c1ccc(Nc2nc3ccc(C(=O)N(CCC(C)C)CCC(C)C)cc3n2CCCN2CCCCC2)cc1
Ki [2]: 130 nM
Fold change [3]: 40
Kb [4]: 3.2 nM
Activity [5]: inactive
Ki ([1]; read-out: Ki): 3.3 nM
Ki [6]: 9300 nM
Ki [7]: 880 nM

CC(C)CCN(CCC(C)C)C(=O)c1ccc2nc(Nc3ccc(Oc4ccccc4)cc3)n(CCCN3CCCCC3)c2c1
Ki ([1]; read-out: Ki): 2.1 nM

CC(=O)Nc1ccc(Nc2nc3ccc(C(=O)N(CCC(C)C)CCC(C)C)cc3n2CCCN2CCCCC2)cc1
Ki ([1]; read-out: Ki): 3.7 nM

CC(=O)c1ccc(Cc2nc3ccc(C(=O)N(CCC(C)C)CCC(C)C)cc3n2CCCN2CCCCC2)cc1
Ki [2]: 4500 nM
Kb [4]: 14 nM
Activity [5]: inactive
Ki ([1]; read-out: Ki): 3.9 nM
Ki [6]: > 10000 nM
Ki [7]: 5900 nM

CC(=O)c1ccc(Nc2nc3ccc(C(=O)N(CCC(C)C)CCC(C)C)cc3n2CCCO)cc1
Ki ([1]; read-out: Ki): 2300 nM

CC(C)CCN(CCC(C)C)C(=O)c1ccc2nc(Nc3ccc(C(=O)c4ccccc4)cc3)n(CCCN3CCCCC3)c2c1
Ki ([1]; read-out: Ki): 1.7 nM

CC(C)CCN(CCC(C)C)C(=O)c1ccc2nc(Nc3ccc(F)cc3)n(CCCN3CCCCC3)c2c1
Ki ([1]; read-out: Ki): 8.3 nM

CCCCN(CCCC)C(=O)c1ccc2nc(Nc3cc(OC)c(OC)c(OC)c3)n(CCCN)c2c1
Ki ([1]; read-out: Ki): 1000 nM

CC(=O)c1ccc(Nc2nc3ccc(C(=O)N(CCC(C)C)CCC(C)C)cc3n2CCCCN)cc1
Ki ([1]; read-out: Ki): 130 nM

CC(=O)c1ccc(Nc2nc3ccc(C(=O)N(CCC(C)C)CCC(C)C)cc3n2C2CCN(C)CC2)cc1
Ki ([1]; read-out: Ki): 50 nM

CCN(CC)CCCn1c(Nc2ccc(C(C)=O)cc2)nc2ccc(C(=O)N(CCC(C)C)CCC(C)C)cc21
Ki ([1]; read-out: Ki): 7.9 nM

CC(C)CCN(CCC(C)C)C(=O)c1ccc2nc(-c3c[nH]c4ccccc34)n(CCCN3CCCCC3)c2c1
Ki ([1]; read-out: Ki): 7 nM

CC(=O)c1ccc(Nc2nc3ccc(C(=O)N(CCC(C)C)CCC(C)C)cc3n2CCCN2CCN(C)CC2)cc1
Ki ([1]; read-out: Ki): 45 nM

CC(=O)c1ccc(Nc2nc3ccc(C(=O)N(CCC(C)C)CCC(C)C)cc3n2CCCN2CCOCC2)cc1
Ki ([1]; read-out: Ki): 33 nM

CC(C)CCN(CCC(C)C)C(=O)c1ccc2nc(NCc3ccccc3)n(CCCN3CCCCC3)c2c1
Ki ([1]; read-out: Ki): 18 nM

CC(=O)c1ccc(Nc2nc3ccc(C(=O)N(CCC(C)C)CCC(C)C)cc3n2CCCN)cc1
Ki ([1]; read-out: Ki): 60 nM

CC(C)CCN(CCC(C)C)C(=O)c1ccc2nc(Nc3ccc(-c4ccccc4)cc3)n(CCCN3CCCCC3)c2c1
Ki ([1]; read-out: Ki): 5.2 nM

COCCNc1nc2ccc(C(=O)N(CCC(C)C)CCC(C)C)cc2n1CCCN1CCCCC1
Ki ([1]; read-out: Ki): 78 nM

CC(C)CCN(CCC(C)C)C(=O)c1ccc2nc(Nc3ccc(Cl)cc3)n(CCCN3CCCCC3)c2c1
Ki ([1]; read-out: Ki): 8.8 nM

CCCCCN(CCCCC)C(=O)c1ccc2nc(Nc3cc(OC)c(OC)c(OC)c3)n(CCCN)c2c1
Ki ([1]; read-out: Ki): 640 nM

CC(C)CCN(CCC(C)C)C(=O)c1ccc2nc(Nc3ccc(C(N)=O)cc3)n(CCCN3CCCCC3)c2c1
Ki ([1]; read-out: Ki): 6.5 nM

CC(C)CCN(CCC(C)C)C(=O)c1ccc2nc(Nc3cccc4[nH]ccc34)n(CCCN3CCCCC3)c2c1
Ki ([1]; read-out: Ki): 14 nM

COc1cc(Nc2nc3ccc(C(=O)N(CCC(C)C)CCC(C)C)cc3n2CCCN)cc(OC)c1OC
Ki ([1]; read-out: Ki): 420 nM

CNCCCn1c(Nc2ccc(C(C)=O)cc2)nc2ccc(C(=O)N(CCC(C)C)CCC(C)C)cc21
Ki ([1]; read-out: Ki): 51 nM

CC(C)CCN(CCC(C)C)C(=O)c1ccc2nc(Nc3cccnc3)n(CCCN3CCCCC3)c2c1
Ki ([1]; read-out: Ki): 4.2 nM

CCC(=O)c1ccc(Nc2nc3ccc(C(=O)N(CCC(C)C)CCC(C)C)cc3n2CCCN2CCCCC2)cc1
Ki ([1]; read-out: Ki): 2.7 nM

COC(=O)c1ccc(Nc2nc3ccc(C(=O)N(CCC(C)C)CCC(C)C)cc3n2CCCN2CCCCC2)cc1
Ki ([1]; read-out: Ki): 0.9 nM

CC(C)CCN(CCC(C)C)C(=O)c1ccc2nc(Nc3ccc(Br)cc3)n(CCCN3CCCCC3)c2c1
Ki ([1]; read-out: Ki): 7.5 nM

CC(=O)c1ccc(Nc2nc3ccc(C(=O)N(CCC(C)C)CCC(C)C)cc3n2CC(C)(C)CN(C)C)cc1
Ki ([1]; read-out: Ki): 730 nM

CC(C)CCN(CCC(C)C)C(=O)c1ccc2nc(-c3cc4ccccc4s3)n(CCCN3CCCCC3)c2c1
Ki ([1]; read-out: Ki): 2.9 nM

CC(=O)c1cccc(Nc2nc3ccc(C(=O)N(CCC(C)C)CCC(C)C)cc3n2CCCN2CCCCC2)c1
Ki ([1]; read-out: Ki): 4.5 nM

CC(=O)c1ccc(Nc2nc3ccc(C(=O)N(CCC(C)C)CCC(C)C)cc3n2CCN)cc1
Ki ([1]; read-out: Ki): 220 nM

CCCN(CCC)C(=O)c1ccc2nc(Nc3cc(OC)c(OC)c(OC)c3)n(CCCN)c2c1
Ki ([1]; read-out: Ki): 17000 nM
Ki ([1]; read-out: Log Ki (converted)): 17800 nM

COC(=O)c1ccc(-c2nc3ccc(C(=O)N(CCC(C)C)CCC(C)C)cc3n2CCCN2CCCCC2)cc1
Ki ([1]; read-out: Ki): 45 nM

COc1ccc(C(=O)c2nc3ccc(C(=O)N(CCC(C)C)CCC(C)C)cc3n2CCCN2CCCCC2)cc1
Ki [2]: 540 nM
Fold change [3]: 40
Kb [4]: 44 nM
Activity [5]: inactive
Ki ([1]; read-out: Ki): 0.96 nM
Ki [6]: 7500 nM
Ki [7]: 1600 nM

CC(=O)c1ccccc1Nc1nc2ccc(C(=O)N(CCC(C)C)CCC(C)C)cc2n1CCCN1CCCCC1
Ki ([1]; read-out: Ki): 110 nM

CC(C)CCN(CCC(C)C)C(=O)c1ccc2nc(Nc3ccc(N4CCCCC4)cc3)n(CCCN3CCCCC3)c2c1
Ki ([1]; read-out: Ki): 9.7 nM

COc1ccc(-c2nc3ccc(C(=O)N(CCC(C)C)CCC(C)C)cc3n2CCCN2CCCCC2)cc1
Ki ([1]; read-out: Ki): 37 nM

CC(=O)c1ccc(Nc2nc3ccc(C(=O)N(CCC(C)C)CCC(C)C)cc3n2CCCNC(=O)OC(C)(C)C)cc1
Ki ([1]; read-out: Ki): > 10000 nM
Ki ([1]; read-out: Log Ki (converted)): 85100 nM

COc1ccc(Nc2nc3ccc(C(=O)N(CCC(C)C)CCC(C)C)cc3n2CCCN2CCCCC2)cc1
Ki ([1]; read-out: Ki): 5 nM

CC(=O)c1ccc(CNc2nc3ccc(C(=O)N(CCC(C)C)CCC(C)C)cc3n2CCCN2CCCCC2)cc1
Ki ([1]; read-out: Ki): 5.8 nM

CC(=O)NCCNc1nc2ccc(C(=O)N(CCC(C)C)CCC(C)C)cc2n1CCCN1CCCCC1
Ki ([1]; read-out: Ki): 31 nM

CC(C)CCN(CCC(C)C)C(=O)c1ccc2nc(-c3cn(C)c4ccccc34)n(CCCN3CCCCC3)c2c1
Ki ([1]; read-out: Ki): 3.2 nM

CC(=O)c1ccc(-c2nc3ccc(C(=O)N(CCC(C)C)CCC(C)C)cc3n2CCCN2CCCCC2)cc1
Ki ([1]; read-out: Ki): 20 nM

CC(C)CCN(CCC(C)C)C(=O)c1ccc2nc(Nc3ccc([N+](=O)[O-])cc3)n(CCCN3CCCCC3)c2c1
Ki ([1]; read-out: Ki): 2.2 nM

CC(C)CCN(CCC(C)C)C(=O)c1ccc2nc(Nc3ccccc3)n(CCCN3CCCCC3)c2c1
Ki ([1]; read-out: Ki): 7.3 nM

CC(=O)c1ccc(Nc2nc3ccc(C(=O)N(CCC(C)C)CCC(C)C)cc3n2CCCN2CCCC2)cc1
Ki ([1]; read-out: Ki): 4.9 nM

CC(=O)c1ccc(Nc2nc3ccc(C(=O)N(CCC(C)C)CCC(C)C)cc3n2CCCN2CCCCC2)cc1
Ki [2]: 400 nM
half-life [8]: 5 h
Kp [9]: 2.9
Kb [4]: 77 nM
Activity [5]: inactive
Ki ([1]; read-out: Ki): 2 nM
Ki [6]: 5200 nM
Ki [7]: 2200 nM

COc1ccc(Cc2nc3ccc(C(=O)N(CCC(C)C)CCC(C)C)cc3n2CCCN2CCCCC2)cc1
Ki ([1]; read-out: Ki): 28 nM

CC(=O)c1ccc(Nc2nc3ccc(C(=O)N(CC(C)C)CC(C)C)cc3n2CCCN)cc1
Ki ([1]; read-out: Ki): 770 nM
